An excerpt weighted towards active compounds, which were near 2.2% of everything screened.
NR2E3 ag-1 – activates human NR2E3 receptor; Q9Y5X4; CHO-S Gal4-NCOR/VP16-NR2E3 two-hybrid, luciferase; inhibition of corepressor binding, % at 3.98 µM; hit rate 0.35% among 360,000; AID 602229;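 active = inhibition above the mean of all tested compounds plus 3 SD, cut at about 70% in these data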;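 also: 0% = DMSO with NR2E3 transfected cells and 100% = cells lacking NR2E3 construct; higher means lower luciferase signal from less NR2E3 corepressor binding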
Target sequence (Q9Y5X4 whole entry, looked up, the tested form may be a part): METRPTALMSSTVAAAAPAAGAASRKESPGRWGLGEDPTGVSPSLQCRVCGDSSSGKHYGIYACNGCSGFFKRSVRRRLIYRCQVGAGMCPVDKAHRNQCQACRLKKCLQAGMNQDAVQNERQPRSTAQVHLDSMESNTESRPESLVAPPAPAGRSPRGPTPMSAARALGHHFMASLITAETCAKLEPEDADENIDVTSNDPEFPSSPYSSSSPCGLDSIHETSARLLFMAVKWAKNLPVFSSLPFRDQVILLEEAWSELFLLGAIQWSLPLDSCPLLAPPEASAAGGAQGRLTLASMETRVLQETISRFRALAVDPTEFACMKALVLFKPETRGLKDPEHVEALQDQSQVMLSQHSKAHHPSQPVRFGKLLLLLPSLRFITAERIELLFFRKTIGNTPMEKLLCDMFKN
V-ATPase pH – regulators of yeast V-ATPase proton transport. S. cerevisiae, pHLuorin cytosolic pH fluorescence. response, % at 10 µM. hit rate 0.37% among 350,000. AID 504577; in the data active = response mostly above about 7.3%, no sharp cut-off; inactive = mostly below about 5.4%; also: actives read high
FXN GAA850 act – frataxin GAA850 promoter activation | HEK293 lucGAA850 FXN promoter luciferase reporter, 24 h; percent of 10 µM SAHA response | activation, % at 6 µM | hit rate 0.56% among 360,000 | AID 540364;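 active = activation above the average of all compounds screened plus 3 SD, cutoff fixed separately per campaign, cut at about 7.5% in these data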;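 also: 0% = DMSO wells and 100% = 10 µM SAHA wells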
GalR3 antagonist – blocks the human galanin receptor 3; O60755; HEK293 GalR3-CNG cAMP membrane potential fluorescence; galR3 body fused to GalR1 C-terminus; inhibition, % at 3 µM; hit rate 0.44% among 360,000;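 active = inhibition above the screen-wide average plus 3 SD, cut at about 13% in these data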;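 also: forskolin and galanin both at EC90 stimulate the cells; cAMP rise reported by CNG channel membrane potential dye signal; 0% = forskolin plus galanin with DMSO and 100% = forskolin alone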
Target sequence (O60755 1-299 limits assumed): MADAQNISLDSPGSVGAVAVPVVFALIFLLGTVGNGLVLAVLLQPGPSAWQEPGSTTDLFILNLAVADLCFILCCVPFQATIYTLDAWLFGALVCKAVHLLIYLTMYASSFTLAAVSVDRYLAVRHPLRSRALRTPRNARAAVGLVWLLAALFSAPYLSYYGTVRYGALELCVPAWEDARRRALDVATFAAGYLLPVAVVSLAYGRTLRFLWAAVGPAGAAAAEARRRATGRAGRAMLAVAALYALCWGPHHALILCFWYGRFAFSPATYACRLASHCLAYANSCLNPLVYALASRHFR
Env fusion inh – inhibitors of HIV Env-mediated cell fusion; HeLa-JRFL Env/CEM21 cell fusion, luciferase; hit rate 1.1% among 360,000; inhibition, % at 12.3 µM;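 active = mean replicate inhibition score of at least 50 and every replicate individually at or above 50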;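 also: 0% = plate neutral controls and 100% = maraviroc near 300 nM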
NR2E3 ag-2 – agonists of human nuclear receptor NR2E3; GST-NR2E3/biotin-RetCOR TR-FRET, 1536-well; hit rate 0.12% among 320,000; inhibition of corepressor binding, % at 4.78 µM; Q9Y5X4;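 active = percent inhibition above the cutoff of mean plus 3 SD of all tested compounds, set per screening campaign, cut at about 20% in these data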;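 also: 0% = DMSO wells and 100% = biotin wells as full block of FRET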
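Material: NR2E3–RetCOR corepressor complex | Quantity: 1.35 nM GST-tagged NR2E3 final | Schedule: 5 h at 4 °C | Replication: Singlicate compound wells | Reagent: RetCOR corepressor, biotinylated, 7 nM | Controls: Biotin wells as high control, 0.6% DMSO wells as low control | Signal: TR-FRET, Eu(K)-anti-GST donor, streptavidin-D2 acceptor, ex 340, em 617/671 nm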
GAA30 counter – counter-screen for GAA850 frataxin promoter activators: GAA30 promoter activation. shares compounds with FXN GAA850 act. HEK293 lucGAA30 FXN promoter luciferase, 24 h; DMSO = 0%, 5 µM ipriflavone = 100%. activation, % at 6 µM. hit rate 66% among 1,900;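 active = mean activation above the mean of solvent-only control wells plus 3 SD, cut at about 22% in these data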;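 also: counterscreen of GAA850 promoter hits where activity marks nonselective or luminescence artifacts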
FXN GAA850 conf – GAA850 FXN promoter activation confirmation; hit rate 86% among 1,900; HEK293 lucGAA850 FXN promoter luciferase reporter, 24 h; 100% = activation by SAHA; shares compounds with FXN GAA850 act; activation, % at 6 µM;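 active = mean activation above a set limit taken from the primary screen, cut at about 8% in these data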;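 also: 0% = DMSO wells and 100% = 10 µM SAHA wells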
* hit, by the source's call; · = no result given; ! = not active in a repeat; [ ] = another dose, or the depositor's remark.

SMILES	NR2E3 ag-1	V-ATPase pH	FXN GAA850 act	GalR3 antagonist	Env fusion inh	NR2E3 ag-2	GAA30 counter	FXN GAA850 conf
COc1cc2c(cc1OC)/C(=C/C(=O)c1ccccc1F)NCC2	19.3	0.6	8.3*	3.8	5.3	·	16.6	12.4*
CCN1C(=O)[C@H]2[C@@H](c3ccc(C)cc3)N3C(=O)N(c4cccc(Cl)c4)C(=O)[C@@]3(CC)[C@H]2C1=O	2.3	1.5	8.2*	-6.4	95.9*	-3.0	9.1	7.9*
COC(C[C@@H]1O[C@@H]1[C@@H](O)[C@H](C)OCc1ccccc1)OC	21.4	-1.4	-1.4	-6.2	24.8	·	·	·
COCCn1c(C)cc(C(=O)Cn2nc(C(=O)O)c3ccccc3c2=O)c1C	-163.3	3.3	9.4*	3.5	-67.6	-3.9	98.4*	35.2*
COc1ccc(S(=O)(=O)N(C)C[C@@H]2Oc3c(NS(=O)(=O)c4ccc(F)cc4)cccc3C(=O)N([C@H](C)CO)C[C@@H]2C)cc1	·	·	·	·	-17.7[16.7 µM]	·	·	·
CC(C)c1ccc(NC(=O)NN2CCOCC2)cc1	-83.8	0.1	8.0*	-5.2	-56.3	2.0	85.1*	33.4*
COc1ccc(N2Cc3ccc(OC)c(OC)c3C2=O)cc1	-50.8	4.8	8.5*	-9.4	-48.9	0.9	100.5*	28.3*
C[C@H](CO)N1C[C@H](C)[C@@H](CN(C)S(C)(=O)=O)OCCCC[C@H](C)Oc2ccc(NC(=O)Nc3ccc(F)cc3)cc2C1=O	·	·	·	·	-28.8[16.7 µM]	·	·	·
CCS(=O)(=O)N1Cc2ccccc2CC1C(=O)Nc1nccs1 (stereo not given)	-103.1	-1.8	8.2*	4.3	-5.1	3.7	108.8*	38.3*
CC1(C)CC1C(=O)Nc1ccc([N+](=O)[O-])cc1Br (stereo not given)	-12.3	-4.3	7.8*	-9.6	·	-0.9	17.8	6.9
CCOC(=O)c1nc(S(C)(=O)=O)ncc1Cl	-25.2	0.9	41.3*	-6.4	·	3.5	62.5*	72.9*
C[C@@H]1CCCCO[C@@H](CN(C)C(=O)Nc2ccc(C(F)(F)F)cc2)[C@H](C)CN([C@H](C)CO)C(=O)c2cc(NS(=O)(=O)c3ccccc3)ccc2O1	·	·	·	·	14.2[16.7 µM]	·	·	·
CC1CCN(C(=O)COC(=O)CCc2c[nH]c3ccccc23)CC1	-19.4	1.6	0.3	-3.8	1.3	2.5	·	·
COc1ccc(-c2nc(SCc3ccc(C#N)cc3)[nH]c(=O)c2C#N)cc1	-18.8	-2.2	2.3	-8.5	14.1	-2.8	·	·
CCc1ccc(OCC(=O)NCc2ccco2)c(Br)c1	-21.7	1.4	8.6*	-7.8	·	0.8	76.2*	24.3*
CC(C)OP(=O)(Nc1cccc2ccccc12)OC(C)C	-12.3	2.8	11.7*	-6.5	94.3*	-1.4	25.1*	11.6*
S=C(NC12CC3CC(CC(C3)C1)C2)N1CCCC1	1.0	-0.1	9.4*	-3.7	·	2.8	26.6*	10.8*
C[C@H](CO)N1C[C@H](C)[C@@H](CN(C)S(=O)(=O)c2ccccc2)Oc2ccc(NC(=O)Cc3ccccc3)cc2CC1=O	·	·	·	·	27.4[16.7 µM]	·	·	·
COc1ccc(S(=O)(=O)Nc2ccc3c(c2)CC(=O)N([C@@H](C)CO)C[C@@H](C)[C@@H](CN(C)S(=O)(=O)c2ccc(C)cc2)O3)cc1	·	·	·	·	4.7[16.7 µM]	·	·	·
O=C(O)c1ccc(N/N=C/c2ccc(-c3ccccc3)cc2)cc1	-118.0	-2.7	8.7*	-3.8	-202.9	·	87.8*	30.7*
C[C@H](CO)N1C[C@H](C)[C@H](CN(C)Cc2cccnc2)Oc2cc(C#CC3CCCCC3)ccc2S1(=O)=O	·	·	·	·	22.7[16.7 µM]	·	·	·
Cc1cc(N2C(=O)C(O)=C(C(=O)c3cc4ccccc4o3)C2c2ccc(OC(C)C)cc2)no1 (stereo not given)	-54.9	-0.3	2.1	3.1	-0.9	11.3	·	·
O=C(NCc1ccc(F)cc1)[C@H]1C[C@H]2C(=O)N3CCC[C@H]3C(=O)N2[C@H]1c1ccc(O)cc1	·	·	·	·	6.6[16.7 µM]	·	·	·
COc1cc(OC)c(OC)cc1CCC(C)NCCC(c1ccccc1)c1ccccc1 (stereo not given)	19.0	-2.5	12.9*	-13.7	80.5*	-1.2	-20.3	9.4*
N#CC1=C(c2ccccc2)/C(=C/c2ccccc2)OC1=O	-20.8	7.8	4.1	-1.2	·	0.7	·	·
SMILES	NR2E3 ag-1	V-ATPase pH	FXN GAA850 act	GalR3 antagonist	Env fusion inh	NR2E3 ag-2	GAA30 counter	FXN GAA850 conf
CN(C)CCCN1C(=O)c2cccc3c([N+](=O)[O-])ccc(c23)C1=O	-8.0	-6.9	7.7*	-2.9	·	-4.2	-23.8	12.3*
O=C(C[C@@H]1C[C@@H]2c3cc(NC(=O)CC4CC4)ccc3O[C@@H]2[C@@H](CO)O1)NCc1ccc(-c2ccccc2)cc1	·	·	·	·	43.9[16.7 µM]	·	·	·
Cc1ccc2nc(Nc3ccc4[nH]c(=O)[nH]c4c3)c(-n3nc(C)cc3C)nc2c1	-23.1	-0.3	9.1*	1.1	·	2.5	76.5*	29.4*
O=C(NCc1ccco1)c1cc(-c2cccs2)on1	-74.8	-3.2	25.9*	-5.3	-306.7	-0.6	150.2*	55.6*
CC[C@@]12C(=O)N(c3ccc(C)cc3)C(=O)N1[C@H](c1cccc(C)c1)[C@@H]1C(=O)N(Cc3ccccc3)C(=O)[C@@H]12	0.1	-0.2	8.4*	-6.2	4.5	-2.9	23.1*	12.4*
C[C@H]1CN([C@@H](C)CO)C(=O)c2cc(-c3ccncc3)cnc2O[C@@H]1CN(C)Cc1cccnc1	·	·	·	·	6.0[16.7 µM]	·	·	·
C[C@@H]1CN([C@H](C)CO)C(=O)c2cc(NS(=O)(=O)c3cccs3)ccc2O[C@@H](C)CCCCO[C@@H]1CN(C)C(=O)C1CCCCC1	·	·	·	·	5.4[16.7 µM]	·	·	·
Cc1n[nH]c(C)c1S(=O)(=O)N(CC(=O)NC1CCCC1)c1ccc(C(C)C)cc1	3.4	-1.0	8.2*	-1.1	86.1*	0.3	21.3	9.5*
CN(C)C(=O)C[C@H]1C=C[C@H](NC(=O)Nc2cccc(F)c2)[C@H](CO)O1	·	·	·	·	3.0[16.7 µM]	·	·	·
O=C(O)c1ccc(/C=N/Nc2cccc(C(F)(F)F)c2)cc1	-147.7	3.3	10.0*	-1.6	-17.5	-1.5	98.9*	39.5*
COc1ccc(-c2[nH]c(-c3ccc(Cl)cc3)nc2SCC(=O)Nc2nccs2)cc1	-27.2	0.3	18.6*	·	-2.9	2.0	8.8	8.9*
C[C@@H]1CCCCO[C@@H](CN(C)Cc2ccc3c(c2)OCO3)[C@H](C)CN([C@H](C)CO)C(=O)c2cc(N(C)C)ccc2O1	·	·	·	·	-27.6[16.7 µM]	·	·	·
COc1cc(OC)c(-c2c3cc(O)c(=O)cc-3oc3cc(O)c(O)cc23)cc1OC	-17.3	-2.3	-3.3	4.2	·	-2.7	·	·
COc1ccccc1-c1nnc(NC(C)=O)s1	-133.2	5.7	2.3	-0.5	·	-3.4	·	·
O=C(Nc1sc2c(c1C(=O)NCc1ccco1)CCCC2)c1ccc2c(c1)OCO2	-67.1	-1.1	10.2*	0.7	-104.3	-2.2	69.2*	30.8*
Cc1ccc(NC(=O)C(=O)NCc2ccccn2)cc1	-52.8	-2.8	8.3*	-1.9	-5.7	1.9	90.1*	38.0*

High-throughput results as filed in PubChem.
